Bioassay records: PubChem, Johns Hopkins Ion Channel Center
TRPC4 agonist: TRPC4 (mouse) channel activation | actives 0.49% (n = 310,000) | AID 2237 | B-score at 10 µM | HEK293 TRPC4beta/mu-opioid, Fluo4 calcium fluorescence; stronger effect = higher value | Q9QUQ5;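 active means B-score above 5 SD of library B-scores, and initial fluorescence ratio not above library mean plus 5 SD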;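 further: positive B-score marks a calcium rise read as TRPC4 activation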
Target sequence (Q9QUQ5 whole entry, looked up): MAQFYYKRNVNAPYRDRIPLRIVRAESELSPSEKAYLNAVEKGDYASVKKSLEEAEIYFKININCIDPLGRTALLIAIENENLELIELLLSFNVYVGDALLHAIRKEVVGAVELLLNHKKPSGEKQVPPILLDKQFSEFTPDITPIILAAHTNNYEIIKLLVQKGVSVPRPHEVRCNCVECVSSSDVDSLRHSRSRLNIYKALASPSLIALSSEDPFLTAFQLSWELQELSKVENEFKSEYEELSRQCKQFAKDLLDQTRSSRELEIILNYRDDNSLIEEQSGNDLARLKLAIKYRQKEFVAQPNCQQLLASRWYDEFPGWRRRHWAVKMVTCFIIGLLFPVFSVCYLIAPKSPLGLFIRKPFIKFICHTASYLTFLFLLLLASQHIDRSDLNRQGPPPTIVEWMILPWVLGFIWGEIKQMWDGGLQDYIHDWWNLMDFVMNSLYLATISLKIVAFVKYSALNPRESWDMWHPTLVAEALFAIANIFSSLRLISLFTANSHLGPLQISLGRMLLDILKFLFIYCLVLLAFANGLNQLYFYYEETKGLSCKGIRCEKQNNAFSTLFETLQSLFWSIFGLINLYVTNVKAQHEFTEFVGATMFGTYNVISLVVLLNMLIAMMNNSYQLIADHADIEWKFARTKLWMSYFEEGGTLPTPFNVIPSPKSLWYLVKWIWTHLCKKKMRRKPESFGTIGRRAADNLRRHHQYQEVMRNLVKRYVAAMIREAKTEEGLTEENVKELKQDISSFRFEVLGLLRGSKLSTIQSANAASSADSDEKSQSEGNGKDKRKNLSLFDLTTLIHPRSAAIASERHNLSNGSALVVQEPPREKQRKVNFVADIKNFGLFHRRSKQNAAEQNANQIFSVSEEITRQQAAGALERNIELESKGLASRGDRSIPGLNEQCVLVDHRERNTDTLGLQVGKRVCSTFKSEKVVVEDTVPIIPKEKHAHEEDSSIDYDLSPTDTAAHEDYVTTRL
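Material: TRPC4beta and mu-opioid receptor HEK293 stable cells | Incubation: 45 min room-temperature Fluo4 loading, 110 s read | Detection: Kinetic Fluo4 calcium fluorescence | Measure: Integrated baseline-normalised fluorescence ratio, converted to per-well B score | Benchmarks: Low control buffer alone, high control maximal DAMGO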
TRPC6 act: activators of mouse TRPC6 channel; Q61143; B-score at 10 µM; HEK293-TRPC6 membrane potential dye fluorescence; stronger effect = higher value; actives 0.13% (n = 310,000);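 active means B-score of the integrated fluorescence ratio above library mean plus 3 SD, and starting fluorescence ratio within library mean plus 5 SD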;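 further: higher score means more depolarization so channel activation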
Kir21 inh: inhibitors of mouse Kir2.1 inward-rectifier potassium channel; B-score at 10 µM; AID 1672; actives 0.85% (n = 310,000); HEK293-Kir2.1, FluxOR thallium flux fluorescence; stronger effect = lower value; P35561;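 active means fluorescence ratio B-score at or below minus 3 SD of library scores, with starting-brightness B-score within 2 SD, cut at about -4.2 in these data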;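 further: channel flux triggered by added potassium and thallium sulfate stimulus; B-score of peak minus minimum fluorescence over baseline after thallium stimulus; more negative B-score means stronger Kir2.1 block with less thallium influx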
TRPC6 inh: blocks the mouse TRPC6 cation channel; HEK293-TRPC6, membrane potential dye, ACh-evoked depolarization; stronger effect = lower value; B-score at 10 µM; Q61143; actives 1.1% (n = 310,000);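 active means B-score under library mean minus 3 SD, initial fluorescence not abnormally high, positive integrated signal ratio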;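 further: B-score derived from integrated fluorescence ratio over the kinetic read; more negative B-score means stronger inhibition of depolarization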
TRPC4 PAM: allosterically enhances the mouse TRPC4 cation channel; AID 2227; actives 0.42% (n = 310,000); Q9QUQ5; B-score at 10 µM; HEK293 TRPC4beta/mu-opioid, DAMGO EC20, Fluo-4 Ca2+ flux; stronger effect = higher value;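 active means B-score of calcium response area above 5 SD of library B-scores, with initial fluorescence ratio within 5 SD of library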
TRPC4 block: TRPC4 (mouse) channel inhibition. AID 2247. B-score at 10 µM. HEK293 TRPC4beta/mu-opioid, DAMGO-evoked Fluo4 calcium flux; stronger effect = lower value. actives 0.39% (n = 300,000);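 active means B-score over 3 SD under the library average, no early fluorescence shift, positive overall ratio signal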
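Assay system: HEK293 cells with stable TRPC4beta plus mu-opioid receptor expression. Dosing: single dose. Measured by: Fluo4 Ca2+ flux fluorescence. Also added: DAMGO in two steps, submaximal then maximal. Read-out: B score from integrated Fluo4 fluorescence ratio.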
TRPC4 sel inh 2: second selectivity test of TRPC6 inhibitors: effect on mouse TRPC4. actives 42% (n = 920). shares compounds with TRPC6 inh. AID 2776. HEK293 TRPC4/MOR, membrane potential dye fluorescence; channel activated by saturating DAMGO dose. inhibition, % at 10 µM;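 active means compounds whose fluorescence signal differed from control wells by over 3 SD, either direction, in both duplicate plates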
TRPC4 spec: selectivity of TRPC6 inhibitors: effect on mouse TRPC4; shares compounds with TRPC6 inh; HEK293 TRPC4/mu-opioid, membrane potential fluorescence; activity change, negative = inhibition, % at 10 µM; actives 61% (n = 920); AID 2777;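 active means rise or fall in signal beyond 3 SD of buffer-only wells in both replicate plates, either sign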;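 further: integrated kinetic ratio of fluorescence range over baseline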
HEK293 MPD ctr 2-1: second check of TRPC6 inhibitor effects in parental HEK293 cells. shares compounds with TRPC6 inh. parental HEK293 membrane potential dye fluorescence; maximal acetylcholine challenge after compound addition. signal change vs control, % at 10 µM. actives 31% (n = 920). AID 2779;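 active means membrane potential signal moving either way by over 3 SD of the maximum-effect control, in both duplicate plates, meaning non-specific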
HEK293 MPD ctr-1: checks TRPC6 inhibitor effects in parental HEK293 cells. actives 60% (n = 920). parental HEK293 membrane potential dye fluorescence. shares compounds with TRPC6 inh. membrane potential signal change, % at 10 µM. AID 2780;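 active means membrane potential signal shifting up or down by more than 3 SD of buffer-only wells, on both duplicate plates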
HEK293 MPD ctr-2: parental HEK293 nonspecific activity of TRPC6 modulators; shares compounds with TRPC6 inh; membrane potential dye fluorescence; membrane potential signal change, % at 10 µM; actives 51% (n = 2,400);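 active means membrane potential signal moves up or down beyond 5 SD from buffer-only wells, on both duplicate plates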
HEK293 MPD ctr 2-2: parental HEK293 nonspecific activity of TRPC6 modulators, second screen; shares compounds with TRPC6 inh; membrane potential dye fluorescence; after compound, maximal acetylcholine stimulation; inhibition, % at 10 µM; actives 14% (n = 2,400); AID 488926;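 active means membrane potential signal drops by more than 5 SD from the mean control signal, in both duplicate plates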
TRPC4/MOR mod: selectivity of TRPC6 modulators against mouse TRPC4. shares compounds with TRPC6 inh. HEK293 TRPC4/mu-opioid, membrane potential fluorescence. percent change from control (negative = decrease, positive = increase), % at 10 µM. actives 69% (n = 2,400);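 active means membrane potential signal moved up or down beyond 5 SD of buffer control wells, in both duplicate plates, actives on both sides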
TRPC4/MOR inh 2: second check of whether TRPC6 modulators also affect mouse TRPC4. shares compounds with TRPC6 inh. HEK293 TRPC4/mu-opioid, membrane potential dye fluorescence; stimulated with maximal-effect DAMGO. inhibition, % at 10 µM. actives 55% (n = 2,400);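 active means drop in membrane potential signal beyond 5 SD of the control wells in both duplicate plates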;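 further: TRPC4 counter screen for TRPC6 hits run under conditions tuned for TRPC6 not TRPC4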
TRPC6 inh conf: confirmation of mouse TRPC6 inhibitors. AID 488960. HEK293-TRPC6, membrane potential dye, ACh-evoked depolarization. shares compounds with TRPC6 inh. actives 43% (n = 3,300). inhibition, % at 10 µM;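 active means fluorescence ratio falls more than 5 SD below the full-stimulation control mean, in both duplicate runs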;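 further: integrated fluorescence ratio of peak minus minimum over baseline after agonist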
TRPC6 act conf: confirmation of mouse TRPC6 activators | shares compounds with TRPC6 inh | actives 11% (n = 2,800) | HEK293-TRPC6 membrane potential dye fluorescence, FDSS | AID 488961 | activation, % at 10 µM;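 active means ratio signal rise beyond 5 SD above unstimulated control wells' mean, seen in both duplicate runs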
Of the large screens only hits and unclear results are named; the others gave an inactive call (follow-up assays come after a bar, where shown). Rows were chosen to be rich in hits. Some 2.9% of all compounds tested hit in one or more screens of this group.

Cc1cc(N2CCOCC2)nc2ccc(NC(=O)CCC(=O)N3CCCC(C)C3)cc12 (stereo unspecified)	TRPC6 inh -6 | HEK293 MPD ctr-2 -68% | HEK293 MPD ctr 2-2 inactive | TRPC4/MOR mod -18% | TRPC4/MOR inh 2 36% | TRPC6 inh conf inactive | TRPC6 act conf inactive
COc1ccc(C(=O)NC(=S)N(CCC(C)C)c2c(N)n(Cc3ccccc3)c(=O)[nH]c2=O)cc1	TRPC6 inh -5.5 | HEK293 MPD ctr-2 inactive | HEK293 MPD ctr 2-2 inactive | TRPC4/MOR mod inactive | TRPC4/MOR inh 2 inactive | TRPC6 inh conf inactive | TRPC6 act conf inactive
COC(=O)C1=C(C)NC(=S)NC1c1ccc(OCC(=O)N2CCCCC2)c(OC)c1 (stereo unspecified)	none
Cc1c([N+](=O)[O-])c([N+](=O)[O-])nn1CC(=O)N1CCOCC1	none
Cc1ccccc1Nc1nnc(-c2ccc(C(=O)NCCO)cc2)c2ccccc12	none
CC(C)c1ccc(C(=O)N(c2ccccn2)C(C)c2ccco2)cc1 (stereo unspecified)	none
N#CCCN(C(=O)Nc1ccc(Cl)c(Cl)c1)c1ccccc1	none
CCCn1c(=N)c(C#N)cc2c(=O)n3ccccc3nc21	TRPC6 inh -8.3 | HEK293 MPD ctr-2 -260% | HEK293 MPD ctr 2-2 inactive | TRPC4/MOR mod -44% | TRPC4/MOR inh 2 44% | TRPC6 inh conf 38% | TRPC6 act conf inactive
Cn1ccnc1C1CCCCN1Cc1nc(-c2ccc3c(c2)OCO3)no1 (stereo unspecified)	TRPC6 inh -5.3 | HEK293 MPD ctr-2 184% | HEK293 MPD ctr 2-2 62% | TRPC4/MOR mod 44% | TRPC4/MOR inh 2 40% | TRPC6 inh conf 48%
CN1CCCC(OC(=O)c2cc(F)c(F)c(F)c2F)C1 (stereo unspecified)	none
Cc1ccc(-n2c(-c3cccc(C)c3)n[nH]c2=S)cc1	TRPC6 inh -18 | HEK293 MPD ctr-2 inactive | HEK293 MPD ctr 2-2 inactive | TRPC4/MOR mod inactive | TRPC4/MOR inh 2 inactive | TRPC6 inh conf inactive | TRPC6 act conf inactive
COc1cccc(C(=O)C2CCCN(Cc3cccn3-c3ccccn3)C2)c1 (stereo unspecified)	TRPC6 inh -5.92, TRPC4 block -7 | HEK293 MPD ctr-2 145.5% | HEK293 MPD ctr 2-2 inactive | TRPC4/MOR mod 14.0% | TRPC4/MOR inh 2 84.5% | TRPC6 inh conf 59.5%
Oc1ccccc1-c1nc(NCc2ccccc2)c2ccccc2n1	none
CN(C)c1ccc(C2N3CC4(C)CN2CC(C)(C3)C4O)cc1 (stereo unspecified)	none
C/C(=N/Nc1nc(C)c(C)s1)c1cccc([N+](=O)[O-])c1	none
COc1ccc(-c2n(CC(=O)OC3CC(C)CCC3C(C)C)c3ccccc3[n+]2C)cc1 (stereo unspecified)	TRPC6 act 15, Kir21 inh -13, TRPC6 inh -5.1 | HEK293 MPD ctr-2 536% | HEK293 MPD ctr 2-2 inactive | TRPC4/MOR mod 108% | TRPC4/MOR inh 2 56% | TRPC6 inh conf 50% | TRPC6 act conf 192%
Cc1cccc(NC(=O)COc2ccc(/C=C\c3[nH]c(=O)[nH]c(=O)c3[N+](=O)[O-])cc2)c1	TRPC6 act 14 | HEK293 MPD ctr-2 inactive | HEK293 MPD ctr 2-2 inactive | TRPC4/MOR mod inactive | TRPC4/MOR inh 2 inactive | TRPC6 inh conf inactive | TRPC6 act conf inactive
CC(=O)c1cccc(Nc2cc(C)nc3c(C)cc(C)cc23)c1	TRPC6 inh -5.8, TRPC4 block -6 | HEK293 MPD ctr-2 -102% | HEK293 MPD ctr 2-2 76% | TRPC4/MOR mod -22% | TRPC4/MOR inh 2 65% | TRPC6 inh conf 56% | TRPC6 act conf inactive
CN1CCCC(C#CC(O)(c2ccccc2)c2ccccc2)C1 (stereo unspecified)	TRPC6 inh -8.75 | TRPC4 sel inh 2 inactive | TRPC4 spec inactive | HEK293 MPD ctr 2-1 inactive | HEK293 MPD ctr-1 inactive | TRPC6 inh conf inactive | TRPC6 act conf inactive
Cc1ccc(-n2nc3c(c2NC(=O)C(C)C)CS(=O)(=O)C3)cc1	TRPC6 inh -5.53 | HEK293 MPD ctr-2 inactive | HEK293 MPD ctr 2-2 inactive | TRPC4/MOR mod 21.0% | TRPC4/MOR inh 2 inactive | TRPC6 inh conf inactive
COc1ccc([N+](=O)[O-])cc1NCc1cccnc1	none
CN(C)C=Nc1ncc2c3ccccc3n(CCN(C)C)c2c1C#N	TRPC6 inh -7 | TRPC4 sel inh 2 54% | TRPC4 spec -16% | HEK293 MPD ctr 2-1 inactive | HEK293 MPD ctr-1 -232% | TRPC6 inh conf inactive | TRPC6 act conf inactive
COc1ccc2c(c1)CCCC21NC(=O)N(CC(=O)NC(=O)NCc2ccccc2)C1=O (stereo unspecified)	none
O=C(NCCCN1CCOCC1)c1cc2c([nH]c3ccccc32)c(-c2cccc(Br)c2)n1	TRPC6 inh -8.77 | TRPC4 sel inh 2 inactive | TRPC4 spec inactive | HEK293 MPD ctr 2-1 inactive | HEK293 MPD ctr-1 inactive | TRPC6 inh conf 54.1% | TRPC6 act conf inactive
COC(=O)[C@H](Cc1ccccc1)NC(=O)O[C@H]1C(=O)c2ccc(OC)cc2O[C@@H]1c1ccc2c(c1)OCO2	none
